# Measured values as given in ChEMBL document CHEMBL4052804, “Design and synthesis of piperazine acetate podophyllotoxin ester derivatives targeting tubulin depolymerization as new anticancer agents” (Bioorg Med Chem Lett, 2017).
# Calls of active or inactive are those of the source. The calls are words filed in the database; no cut-off is given here.
# Legend:
# MCF7 [1] = assay: Induction of apoptosis in human MCF7 cells assessed as necrotic cells at 2 uM after 24 hrs by Annexin-V-FITC/propidium iodide staining based flow cytometric method (reference value: 2.35 to 2.49%); type: functional
# MCF7 [2] = assay: Cell cycle arrest in human MCF7 cells assessed as accumulation at G2/M phase at 0.3 uM after 12 hrs by propidium iodide staining based flow cytometric method (reference value: 5.43 to 13.68%); type: functional
# MCF7 [3] = assay: Induction of apoptosis in human MCF7 cells assessed as viable cells at 8 uM after 24 hrs by Annexin-V-FITC/propidium iodide staining based flow cytometric method (reference value: 91.6 to 92.7%); type: functional; conditions: MCF7, 24 h, read-out: Activity
# MCF7 [4] = assay: Cell cycle arrest in human MCF7 cells assessed as accumulation at S phase at 0.6 uM after 8 hrs by propidium iodide staining based flow cytometric method (reference value: 29.55 to 32.22%); type: functional
# MCF7 [5] = assay: Cell cycle arrest in human MCF7 cells assessed as accumulation at S phase at 0.6 uM after 16 hrs by propidium iodide staining based flow cytometric method (reference value: 29.55 to 32.22%); type: functional
# MCF7 [6] = assay: Induction of apoptosis in human MCF7 cells assessed as late apoptotic cells at 12 uM after 24 hrs by Annexin-V-FITC/propidium iodide staining based flow cytometric method (reference value: 2 to 3.7%); type: functional
# MCF7 [7] = assay: Cell cycle arrest in human MCF7 cells assessed as accumulation at S phase at 0.6 uM after 12 hrs by propidium iodide staining based flow cytometric method (reference value: 27.63 to 32.34%); type: functional
# MCF7 [8] = assay: Down regulation of cyclin A expression in human MCF7 cells at 0.5 to 2 uM after 24 hrs by Western blot analysis; type: functional, cell-based
# MCF7 [9] = assay: Induction of apoptosis in human MCF7 cells assessed as late apoptotic cells at 4 uM after 24 hrs by Annexin-V-FITC/propidium iodide staining based flow cytometric method (reference value: 2 to 3.7%); type: functional
# HepG2 = assay: Cytotoxicity against human HepG2 cells after 24 hrs by MTT assay; type: functional, cell-based; conditions: HepG2, 24 h
# Outline: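 In vitro antiproliferative screen by MTT assay against human MCF-7 breast, HeLa cervical, A549 lung adenocarcinoma and HepG-2 hepatoma cells. Output is the IC50.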
# MCF7 [10] = assay: Cell cycle arrest in human MCF7 cells assessed as accumulation at G2/M phase at 0.6 uM after 12 hrs by propidium iodide staining based flow cytometric method (reference value: 5.43 to 13.68%); type: functional
compound,measurement,setting,value
COc1cc([C@@H]2c3cc4c(cc3[C@H](OC(=O)CN3CCN(c5ccc(Cl)c(Cl)c5)CC3)[C@H]3COC(=O)[C@H]23)OCO4)cc(OC)c1OC,Activity,MCF7 [1],2.61%
same,Activity,MCF7 [2],37.72%
same,viability at 8 µM,MCF7 [3],67.9%
same,Activity,MCF7 [4],26.13%
same,Activity,MCF7 [5],5.92%
same,Activity,MCF7 [6],20.4%
same,Activity,MCF7 [7],4.21 - 20.78%
same,Activity,MCF7 [8],Active
same,Activity,MCF7 [9],10.5%
same,IC50,HepG2,7.93 µM
same,Activity,MCF7 [10],60.98 - 69.25%
